The values that follow come from ChEMBL document CHEMBL1221219, “Selective blockade of 2-arachidonoylglycerol hydrolysis produces cannabinoid behavioral effects” (Nat Chem Biol, 2009).

Activity calls are given as the source filed them. The rule behind the calls is not given here.

Assay [1] has as its target Cannabinoid receptor 1 (Homo sapiens) (UniProt P21554). The experiment in a line: Displacement of [3H]rimonabant from CB1 in cerebellar membrane after 90 mins by liquid scintillation. It is filed as cell membranes. Conditions: Cerebellum.
Assay [2] has as its target T1, Diacylglycerol lipase-alpha (Homo sapiens) (UniProt Q9Y4D2).
T1 sequence (whole entry): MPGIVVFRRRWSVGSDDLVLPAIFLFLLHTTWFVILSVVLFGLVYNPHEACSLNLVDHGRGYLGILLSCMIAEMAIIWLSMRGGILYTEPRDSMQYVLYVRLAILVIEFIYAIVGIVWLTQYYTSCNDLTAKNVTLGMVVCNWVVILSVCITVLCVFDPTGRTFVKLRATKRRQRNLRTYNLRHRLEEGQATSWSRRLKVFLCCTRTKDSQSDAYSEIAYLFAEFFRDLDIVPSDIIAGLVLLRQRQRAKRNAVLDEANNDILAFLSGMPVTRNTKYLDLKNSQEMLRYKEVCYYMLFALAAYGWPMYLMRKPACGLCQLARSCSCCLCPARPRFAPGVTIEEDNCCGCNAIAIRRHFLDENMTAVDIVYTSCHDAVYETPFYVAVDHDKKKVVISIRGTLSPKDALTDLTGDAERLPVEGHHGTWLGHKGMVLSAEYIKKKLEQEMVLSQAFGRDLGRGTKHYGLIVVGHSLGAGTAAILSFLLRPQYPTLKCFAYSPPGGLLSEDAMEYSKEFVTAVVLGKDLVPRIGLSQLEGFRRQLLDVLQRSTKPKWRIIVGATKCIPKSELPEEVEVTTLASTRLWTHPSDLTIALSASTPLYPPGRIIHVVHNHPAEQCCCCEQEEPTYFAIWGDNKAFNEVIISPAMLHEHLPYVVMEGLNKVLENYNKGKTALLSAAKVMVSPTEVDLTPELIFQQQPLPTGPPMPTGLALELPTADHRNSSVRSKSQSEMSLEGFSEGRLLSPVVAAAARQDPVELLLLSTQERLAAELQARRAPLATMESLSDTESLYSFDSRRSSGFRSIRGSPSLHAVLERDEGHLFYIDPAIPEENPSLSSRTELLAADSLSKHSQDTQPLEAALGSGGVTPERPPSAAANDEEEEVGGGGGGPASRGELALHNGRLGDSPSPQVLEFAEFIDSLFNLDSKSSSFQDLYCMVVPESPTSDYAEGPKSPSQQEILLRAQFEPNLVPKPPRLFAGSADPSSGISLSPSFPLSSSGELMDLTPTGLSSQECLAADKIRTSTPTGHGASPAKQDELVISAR
The experiment in a line: Inhibition of recombinant DAGLalpha expressed in HEK293 cells assessed as hydrolysis of 1-stearoyl-2-arachidonoyl-glycerol to 2-AG at 25 uM after 30 mins by LC-MS method. It is filed as cell-based.

The target of assay [3] is T2, Cytosolic phospholipase A2 (Homo sapiens) (UniProt P47712).
T2 sequence (whole entry): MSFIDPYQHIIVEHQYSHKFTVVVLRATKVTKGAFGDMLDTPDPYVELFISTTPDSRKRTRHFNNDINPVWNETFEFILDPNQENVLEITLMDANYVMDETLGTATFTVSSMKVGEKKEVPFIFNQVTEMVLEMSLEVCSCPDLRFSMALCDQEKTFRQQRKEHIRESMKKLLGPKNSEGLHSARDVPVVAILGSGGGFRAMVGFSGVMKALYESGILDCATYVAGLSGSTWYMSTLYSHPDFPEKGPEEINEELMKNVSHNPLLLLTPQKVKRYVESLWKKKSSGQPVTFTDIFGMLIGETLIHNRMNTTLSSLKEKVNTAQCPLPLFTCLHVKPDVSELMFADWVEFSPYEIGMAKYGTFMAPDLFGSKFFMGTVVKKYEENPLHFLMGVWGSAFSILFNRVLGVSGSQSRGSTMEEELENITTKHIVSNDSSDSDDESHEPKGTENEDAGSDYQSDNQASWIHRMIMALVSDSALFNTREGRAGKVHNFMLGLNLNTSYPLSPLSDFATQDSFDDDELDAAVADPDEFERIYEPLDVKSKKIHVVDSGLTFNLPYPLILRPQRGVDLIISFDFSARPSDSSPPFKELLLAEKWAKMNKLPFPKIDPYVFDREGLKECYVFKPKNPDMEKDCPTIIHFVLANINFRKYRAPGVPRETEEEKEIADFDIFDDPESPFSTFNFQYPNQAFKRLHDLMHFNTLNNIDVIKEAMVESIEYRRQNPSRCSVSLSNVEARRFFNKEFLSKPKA
The experiment in a line: Inhibition of recombinant cPLA2 4a expressed in HEK293 cells at 20 uM by radiolabeled TLC assay. It is filed as cell-based.

Assay [4] concerns Mus musculus. The experiment in a line: Inhibition of MAGL in intraperitoneally dosed C57B1/6J mouse brain membrane assessed as increase in 2-AG level after 4 hrs relative to control. It is filed as functional, organism-based. An outline of the steps:
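Male C57Bl/6J mice dosed i.p. in 4:1 v/v PEG300:Tween80, with vehicle controls; killed at set times (0.5-24 h, or 4 h). Brain membrane 2-AG hydrolysis measured by LC-MS substrate assay, and brain 2-AG measured by lipid LC-MS, relative to vehicle.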

For assay [5], the system named is Mus musculus. The experiment in a line: Inhibition of NTE-like in C57B1/6J mouse brain membrane at 16 mg/kg, ip after 4 hrs by competitive activity-based protein profiling-MudPIT method. It is filed as functional, organism-based. Set-up: dose 16 mg/kg. The gist of the method:
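After i.p. dosing in 4:1 PEG300:Tween80, male C57Bl/6J mice were killed at 4 h. Brain membrane proteomes from treated and vehicle mice were labelled with FP-biotin. Labelled proteins were enriched on avidin, digested on-bead with trypsin and analysed by multidimensional LC-MS. Proteins were identified by SEQUEST, and dosed samples were compared with vehicle.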

Assay [6] relates to Mus musculus. The experiment in a line: Inhibition of MAGL in C57B1/6J mouse brain membrane at 16 mg/kg, ip after 0.5 hrs by competitive activity-based protein profiling method. It counts as functional, organism-based. Set-up: dose 16 mg/kg. The gist of the method:
(§1)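 Male C57Bl/6J mice (6-8 weeks, 20-26 g) given inhibitor i.p. in 4:1 v/v PEG300:Tween80 at 4 ul g^-1 (4-40 mg kg^-1); vehicle controls. Brain membrane proteomes (1 mg ml^-1 in PBS) labelled with FP-rhodamine (2 μM) for 30 min at room temperature. Readout by SDS-PAGE and in-gel fluorescence scanning, compared with vehicle.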

For assay [7], the system named is Mus musculus. In words: Inhibition of FAAH in C57B1/6J mouse brain membrane at 16 mg/kg, ip after 0.5-24 hrs by competitive activity-based protein profiling method. To be noted: route intraperitoneal. It counts as functional. An outline of the steps: as §1
The subject of assay [8] is Mus musculus. In words: Antinociceptive activity against formalin-induced pain in C57B1/6J mouse assessed as paw lifting or licking during early phase (0 to 10 mins) at 40 m/kg, po administered 2 hrs before formalin challenge. It is filed as functional, organism-based.
The test system of assay [9] is Mus musculus. The experiment in a line: Analgesic activity against CB1 receptor deficient C57B1/6J mouse at 16 mg/kg, ip. It counts as functional, organism-based. Set-up: dose 16 mg/kg. An outline of the steps: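 Male C57Bl/6J mice, 6-8 weeks, 20-26 g, given 16 mg kg^-1 i.p. in 4:1 v/v PEG300:Tween80 at 4 μl g^-1; vehicle controls received PEG300:Tween80 alone. Cannabinoid effects were scored in the tetrad test.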

The subject of assay [10] is Mus musculus. In words: Inhibition of FAAH in C57B1/6J mouse brain membrane assessed as elevated level of N-acylethanolamine at 10 mg/kg, ip by competitive activity-based protein profiling method. It counts as functional, organism-based. The arrangement: dose 10 mg/kg.

Sequence of Cannabinoid receptor 1 (Homo sapiens) (P21554 whole entry): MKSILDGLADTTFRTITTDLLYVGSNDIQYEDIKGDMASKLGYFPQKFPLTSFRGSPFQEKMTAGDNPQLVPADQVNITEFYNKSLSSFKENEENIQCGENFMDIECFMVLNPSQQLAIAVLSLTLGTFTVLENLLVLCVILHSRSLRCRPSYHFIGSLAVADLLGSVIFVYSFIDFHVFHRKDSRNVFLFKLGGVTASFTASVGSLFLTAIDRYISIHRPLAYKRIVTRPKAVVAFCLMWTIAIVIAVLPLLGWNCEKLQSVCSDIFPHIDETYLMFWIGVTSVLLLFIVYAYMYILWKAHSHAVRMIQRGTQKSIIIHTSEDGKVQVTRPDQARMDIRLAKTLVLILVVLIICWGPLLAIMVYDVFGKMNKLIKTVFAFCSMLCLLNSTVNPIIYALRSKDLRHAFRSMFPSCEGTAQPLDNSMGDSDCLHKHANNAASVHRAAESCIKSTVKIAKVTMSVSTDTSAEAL

On to `O=C(Oc1ccc([N+](=O)[O-])cc1)N1CCC(C(O)(c2ccc3c(c2)OCO3)c2ccc3c(c2)OCO3)CC1`, for which the result in assay [1] and in assay [9] was inactive. For the same compound, the inhibition entry in [2], in assay [3] and in assay [5] was “inactive” in each case. Further, in [4], the inhibition entry was “Dose-dependent effect”. Also, the inhibition result in assay [6] and in assay [10] was “Active” throughout. Also, 16 mg/kg produced 70% inhibition in vivo in assay [7]. Also, the outcome in assay [8] was Active.

One may read the inhibition in vivo as the percentage by which the read-out fell short of the control.
